In ChEMBL document CHEMBL4689842, “EUbOPEN Chemogenomics Library wave 1” (2021):
“And” between values parts separate entries of the source, which are not always exact repeats. Identical values can stand only once.

System: U2OS
Test: Multiplex assay against U2OS
Assay type: toxicity, cell-based
Details: human, 1 µM, compound concentration 1 uM
Method in brief: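 Hoechst33342, BioTracker Green Microtubule Cytoskeleton Dye, MitoTracker Red and Annexin V Alexa Fluor 680 were added to live cells at seeding, and imaging on a CQ1 microscope at 37°C and 5% CO2 followed compound addition. Gating by CellPathfinder machine learning separated cells into Hoechst high-intensity objects or normal cells, then normal cells into healthy, pyknosed or fragmented nuclei, then pyknosed cells into mitotic or apoptotic. Per cents of healthy-nucleus cells are reported for the tubulin, mitochondrial-mass and membrane-permeability phenotypes.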

C[C@]1(O)C[C@@H](c2nc(-c3ccc4ccc(-c5ccccc5)nc4c3)c3c(N)nccn32)C1 [LINSITINIB]
Population Apoptotic (%) (12 h, replicate 1): 57% and 35% | Population Fragmented Nuclei (%) (12 h, replicate 1): 10% and 3% | Population Healthy Nuclei (%) (12 h, replicate 1): 79% and 85% | Population Hoechst High Intensity Objects (%) (12 h, replicate 1): 2% and 4% | Population Mitochondria Different-Phenotype (%) (12 h, replicate 1): 17% and 28% | Population Mitotic Cells (%) (12 h, replicate 1): 42% and 64% | Population Normal (%) (12 h, replicate 1): 97% and 95% | Population Pyknosed Nuclei (%) (12 h, replicate 1): 9% and 11% | Population Tubulin-Different-Phenotype (%) (12 h, replicate 1): 50% | Total Cell Count (12 h, replicate 1): 132 and 196 | Population Apoptotic (%) (12 h, replicate 2): 50% and 33% | Population Fragmented Nuclei (%) (12 h, replicate 2): 13% and 5% | Population Healthy Nuclei (%) (12 h, replicate 2): 81% and 89% | Population Hoechst High Intensity Objects (%) (12 h, replicate 2): 8% and 19% | Population Membrane Permeable-Phenotype (%) (12 h, replicate 2): 39% and 16% | Population Mitochondria Different-Phenotype (%) (12 h, replicate 2): 16% and 25% | Population Mitotic Cells (%) (12 h, replicate 2): 50% and 66% | Population Normal (%) (12 h, replicate 2): 91% and 80% | Population Pyknosed Nuclei (%) (12 h, replicate 2): 5% and 4% | Population Tubulin-Different-Phenotype (%) (12 h, replicate 2): 45% and 28% | Total Cell Count (12 h, replicate 2): 83 and 65 | Population Apoptotic (%) (24 h, replicate 1): 48% and 53% | Population Fragmented Nuclei (%) (24 h, replicate 1): 4% | Population Healthy Nuclei (%) (24 h, replicate 1): 76% and 87% | Population Membrane Permeable-Phenotype (%) (24 h, replicate 1): 23% and 8% | Population Mitochondria Different-Phenotype (%) (24 h, replicate 1): 20% and 22% | Population Mitotic Cells (%) (24 h, replicate 1): 51% and 46% | Population Normal (%) (24 h, replicate 1): 94% and 98% | Population Pyknosed Nuclei (%) (24 h, replicate 1): 11% and 8% | Population Tubulin-Different-Phenotype (%) (24 h, replicate 1): 41% and 33% | Total Cell Count (24 h, replicate 1): 180 and 194 | Population Fragmented Nuclei (%) (24 h, replicate 2): 12% and 8% | Population Healthy Nuclei (%) (24 h, replicate 2): 79% and 84% | Population Membrane Permeable-Phenotype (%) (24 h, replicate 2): 27% and 13% | Population Mitochondria Different-Phenotype (%) (24 h, replicate 2): 19% and 28% | Population Mitotic Cells (%) (24 h, replicate 2): 60% and 100% | Population Normal (%) (24 h, replicate 2): 95% and 86% | Population Pyknosed Nuclei (%) (24 h, replicate 2): 7% | Population Tubulin-Different-Phenotype (%) (24 h, replicate 2): 28% and 38% | Total Cell Count (24 h, replicate 2): 114 and 78
